In PubChem BioAssay AID463210 (The Scripps Research Institute Molecular Screening Center, 2010):
Out of some 330,000 compounds screened, about 300 (0.091%) were called active.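 How the source made its calls: active means percent activation above the screen-wide mean plus 3 SD (cut at about 25% in these data); inactive means the rest.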 Shown is part of a subset that was picked to be rich in actives.

What follows are compounds tested against Caspase-7 (Homo sapiens) (UniProt P55210) (assay: activation of procaspase-7 enzyme – biochemical, absorbance, HTS, human, counter-screen for procaspase-3 activator project, primary screen (AID 463210)). Settings: recombinant procaspase-7, Ac-DEVD-pNA absorbance 405 nm; at 8.5 µM; active compounds read high; D23A/D198A/D206A triple mutant, cannot self-cleave; scale: DMSO 0, 5 µM enzyme 100.
Caspase-7 (Homo sapiens), sequence (P55210 whole entry D23A/D198A/D206A): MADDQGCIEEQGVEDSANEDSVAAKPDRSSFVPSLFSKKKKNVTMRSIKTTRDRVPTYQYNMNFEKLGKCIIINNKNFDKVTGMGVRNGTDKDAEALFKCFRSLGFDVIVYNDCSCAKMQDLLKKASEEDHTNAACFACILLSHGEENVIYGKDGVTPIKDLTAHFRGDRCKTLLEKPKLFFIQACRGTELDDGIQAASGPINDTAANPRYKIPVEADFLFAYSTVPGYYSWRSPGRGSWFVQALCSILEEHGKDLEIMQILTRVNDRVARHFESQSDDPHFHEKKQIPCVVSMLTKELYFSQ
Summary of the method: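 Replicates: singlicate. Assay system: Procaspase-7 triple mutant (PC-7 D3A). Signal: 405 nm absorbance of p-nitroaniline. Times: 1 h preincubation, 2 h reaction. Buffer or medium: Zinc-free HEPES pH 7.4 with 300 mM NaCl, 0.01% Triton X-100. Also added: DEVD-pNA substrate. Benchmarks: DMSO wells as 0%, DMSO with 5 µM added PC-7 as 100%.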

SMILES | activation
O=C(Cc1ccccc1F)NC1CCSc2ccccc21 (stereo not given) | -1.51% (inactive)
O=c1cc(CN2CCN(S(=O)(=O)/C=C/c3ccccc3)CC2)c2ccc(O)cc2o1 | 17.5% (inactive)
CC(CCc1ccccc1)NC(=O)COC(=O)c1ccc(F)cc1 (stereo not given) | 4.27% (inactive)
COc1ccc(C2(C)ON(c3ccccc3C(F)(F)F)C2=O)cc1 (stereo not given) | 2.15% (inactive)
O=C(O)CCN(Cc1ccccc1)S(=O)(=O)c1c(Cl)cccc1Cl | 3.54% (inactive)
CCCCn1c(-c2cccc(C)c2)nc2cc3[nH]c(=O)c(C(C)C)nc3cc21 | 11.3% (inactive)
COc1ccc(COCCN2CCN(S(=O)(=O)c3ccccc3)CCC2=O)cc1 | -12.7% (inactive)
C/C(=N/NC(=O)CSc1ccccn1)c1ccc([N+](=O)[O-])cc1 | 1.61% (inactive)
CC1(C)Cc2c(C#N)c(SCc3nc4ccccc4[nH]3)nc(N3CCOCC3)c2CO1 | 33% (active)
CC(C)CN(CC(C)C)C(=O)CN1c2cccc3cccc(c23)S1(=O)=O | 4.17% (inactive)
CN(CC(=O)Nc1ccccc1Cl)C(=O)COc1cccc2c1OC(C)(C)C2 | -0.56% (inactive)
COc1cccc(NC(=O)Cn2c3ccccc3c3nc4n(c(=O)c32)CCS4)c1 | 9.71% (inactive)
CCN(C[C@H]1N[C@@](CC)(C(=O)OC)[C@H]2C(=O)N(C)C(=O)[C@@H]12)C(=O)Nc1ccc(F)cc1 | 3.05% (inactive)
Cc1ncn2cc(-c3ccc(Cl)cc3Cl)[nH]c(=O)c12 | 10.9% (inactive)
CCOC(=O)N1CCN(C(=O)c2ccccc2SCC(=O)NCC2CCCCC2)CC1 | -1.95% (inactive)
COc1ccc(/C=N/Nc2nc3ccccc3c(=O)[nH]2)cc1 | 28.9% (active)
COc1ccc(CCNC(=O)CN2C(=O)COc3ccc(S(=O)(=O)N4CCCC4)cc32)cc1OC | -1.51% (inactive)
Cc1cccc(N2CC(C)Cn3c2nc2c3c(=O)n(CC(=O)OCc3ccccc3)c(=O)n2C)c1 (stereo not given) | 1.17% (inactive)
COc1ccc2c(c1)C(NS(=O)(=O)OCC(Cl)(Cl)Cl)CCC2 (stereo not given) | -4.56% (inactive)
COc1ccc(NC(=O)C2CCN(S(=O)(=O)c3ccc4[nH]c(=O)oc4c3)CC2)c(OC)c1 | -1.26% (inactive)
C=CCN1CN(S(=O)(=O)c2ccc(OC)cc2)c2nc3ccccc3nc21 | 10.1% (inactive)
COc1ccc(CCNC2=C(Cl)C(=O)N(Cc3ccccc3)C2=O)cc1OC | -9.7% (inactive)
O=C(Cc1coc2ccc3ccccc3c12)NCc1cccs1 | 9.96% (inactive)
O=c1c2ccccc2ccc2ccc(P(=O)(O)O)cc12 | 4.72% (inactive)
COc1ccc(NC(=O)c2cccc3c2C(=O)N(CC2CCCO2)C3)cc1OC (stereo not given) | 9.62% (inactive)
